{
  "source": "ChEMBL document CHEMBL1795205",
  "about": "“The new 5- or 6-azapyrimidine and cyanuric acid derivatives of l-ascorbic acid bearing the free C-5 hydroxy or C-4 amino group at the ethylenic spacer: CD-spectral absolute configuration determination and biological activity evaluations” (Eur J Med Chem, 2011)",
  "key": {"HeLa [1]": {"system": "HeLa", "test": "Induction of cell cycle arrest in human HeLa cells assessed as accumulation at G2/M phase at 5 uM after 48 hrs by flow cytometry relative to control", "format": "functional", "summary_of_the_method": "(§1)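 Cells were seeded at 3×10⁵ per well in 6-well plates and treated after overnight incubation for 24 and 48 h. They were trypsinized, washed three times in PBS, fixed in cold ethanol and stored at −20 °C. Pellets were washed twice in PBS and treated with RNase A at 37 °C for 15 min, then stained with PI for 30 min in the dark. DNA content was measured by flow cytometry.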"}, "MIA PaCa-2 [2]": {"system": "MIA PaCa-2", "test": "Cytostatic activity against human MIAPaCa2 cells assessed as inhibition of cell proliferation after 72 hrs by MTT assay", "format": "functional, cell-based", "conditions": "MIA PaCa-2, 72 h", "summary_of_the_method": "(§2)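 Monolayer cells grown in DMEM with 10% FBS were seeded on day 0 at 3000–6000 cells/well, set by each line's doubling time. Agents were added the next step in five 10-fold dilutions (0.01–100) for 72 h, with DMSO ≤0.1% and a solvent control. MTT absorbance was converted to percentage growth versus untreated wells on the same plate. Where all PGs exceeded 50, the top concentration was reported as \">\". ANOVA/Tukey, p<0.05.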"}, "MIA PaCa-2 [3]": {"system": "MIA PaCa-2", "test": "Induction of cell cycle arrest in human MIAPaCa2 cells assessed as accumulation at subG1 phase at 1 uM after 24 hrs by flow cytometry (reference value: 0.32 +/- 0.009%)", "format": "functional"}, "HeLa [4]": {"system": "HeLa", "test": "Induction of cell cycle arrest in human HeLa cells assessed as accumulation at S phase at 5 uM after 48 hrs by flow cytometry relative to control", "format": "functional", "summary_of_the_method": "as §1"}, "HeLa [5]": {"system": "HeLa", "test": "Induction of cell cycle arrest in human HeLa cells assessed as accumulation at subG1 phase at 1 uM after 24 hrs by flow cytometry relative to control", "format": "functional", "summary_of_the_method": "as §1"}, "MIA PaCa-2 [6]": {"system": "MIA PaCa-2", "test": "Induction of cell cycle arrest in human MIAPaCa2 cells assessed as accumulation at S phase at 5 uM after 48 hrs by flow cytometry (reference value: 46 +/- 8.13%)", "format": "functional"}, "SW-620 [7]": {"system": "SW-620", "test": "Induction of cell cycle arrest in human SW620 cells assessed as accumulation at G1 phase at 5 uM after 48 hrs by flow cytometry (reference value: 46.6 +/- 4.88%)", "format": "functional"}, "SW-620 [8]": {"system": "SW-620", "test": "Induction of cell cycle arrest in human SW620 cells assessed as accumulation at subG1 phase at 5 uM after 48 hrs by flow cytometry (reference value: 0.18 +/- 0.036%)", "format": "functional"}, "SW-620 [9]": {"system": "SW-620", "test": "Induction of cell cycle arrest in human SW620 cells assessed as accumulation at S phase at 5 uM after 24 hrs by flow cytometry (reference value: 37.7 +/- 0.01%)", "format": "functional"}, "HeLa [10]": {"system": "HeLa", "test": "Induction of cell cycle arrest in human HeLa cells assessed as accumulation at G2/M phase at 5 uM after 24 hrs by flow cytometry relative to control", "format": "functional", "summary_of_the_method": "as §1"}, "MIA PaCa-2 [11]": {"system": "MIA PaCa-2", "test": "Induction of cell cycle arrest in human MIAPaCa2 cells assessed as accumulation at subG1 phase at 5 uM after 48 hrs by flow cytometry (reference value: 0.20 +/- 0.06%)", "format": "functional"}, "HeLa [12]": {"system": "HeLa", "test": "Induction of cell cycle arrest in human HeLa cells assessed as accumulation at G2/M phase at 1 uM after 48 hrs by flow cytometry relative to control", "format": "functional", "summary_of_the_method": "as §1"}, "MIA PaCa-2 [13]": {"system": "MIA PaCa-2", "test": "Induction of cell cycle arrest in human MIAPaCa2 cells assessed as accumulation at G2/M phase at 5 uM after 48 hrs by flow cytometry (reference value: 9.35 +/- 0.92%)", "format": "functional"}, "MIA PaCa-2 [14]": {"system": "MIA PaCa-2", "test": "Induction of cell cycle arrest in human MIAPaCa2 cells assessed as accumulation at subG1 phase at 5 uM after 24 hrs by flow cytometry (reference value: 0.32 +/- 0.009%)", "format": "functional"}, "MIA PaCa-2 [15]": {"system": "MIA PaCa-2", "test": "Induction of cell cycle arrest in human MIAPaCa2 cells assessed as accumulation at G2/M phase at 1 uM after 24 hrs by flow cytometry (reference value: 10.3 +/- 0.07%)", "format": "functional"}, "SW-620 [16]": {"system": "SW-620", "test": "Induction of cell cycle arrest in human SW620 cells assessed as accumulation at G2/M phase at 1 uM after 24 hrs by flow cytometry (reference value: 10.7 +/- 0.07%)", "format": "functional"}, "SW-620 [17]": {"system": "SW-620", "test": "Induction of cell cycle arrest in human SW620 cells assessed as accumulation at S phase at 5 uM after 48 hrs by flow cytometry (reference value: 41.7 +/- 2.47%)", "format": "functional"}, "SW-620 [18]": {"system": "SW-620", "test": "Cytostatic activity against human SW620 cells assessed as inhibition of cell proliferation after 72 hrs by MTT assay", "format": "functional, cell-based", "conditions": "SW-620, 72 h", "summary_of_the_method": "as §2"}, "MIA PaCa-2 [19]": {"system": "MIA PaCa-2", "test": "Induction of cell cycle arrest in human MIAPaCa2 cells assessed as accumulation at S phase at 5 uM after 24 hrs by flow cytometry (reference value: 34.3 +/- 0.07%)", "format": "functional"}, "MIA PaCa-2 [20]": {"system": "MIA PaCa-2", "test": "Induction of cell cycle arrest in human MIAPaCa2 cells assessed as accumulation at S phase at 1 uM after 24 hrs by flow cytometry (reference value: 34.3 +/- 0.07%)", "format": "functional"}, "MIA PaCa-2 [21]": {"system": "MIA PaCa-2", "test": "Induction of cell cycle arrest in human MIAPaCa2 cells assessed as accumulation at subG1 phase at 1 uM after 48 hrs by flow cytometry (reference value: 0.20 +/- 0.06%)", "format": "functional"}, "SW-620 [22]": {"system": "SW-620", "test": "Induction of cell cycle arrest in human SW620 cells assessed as accumulation at S phase at 1 uM after 48 hrs by flow cytometry (reference value: 41.7 +/- 2.47%)", "format": "functional"}, "HeLa [23]": {"system": "HeLa", "test": "Induction of cell cycle arrest in human HeLa cells assessed as accumulation at G1 phase at 5 uM after 24 hrs by flow cytometry relative to control", "format": "functional", "summary_of_the_method": "as §1"}, "MIA PaCa-2 [24]": {"system": "MIA PaCa-2", "test": "Induction of cell cycle arrest in human MIAPaCa2 cells assessed as accumulation at G1 phase at 1 uM after 24 hrs by flow cytometry (reference value: 55.4 +/- 0.01%)", "format": "functional", "summary_of_the_method": "as §1"}, "SW-620 [25]": {"system": "SW-620", "test": "Induction of cell cycle arrest in human SW620 cells assessed as accumulation at G1 phase at 1 uM after 24 hrs by flow cytometry (reference value: 51.6 +/- 0.07%)", "format": "functional"}},
  "data": [
    {"smiles": "Nc1ncn(C/C=C2\\OC(=O)C(OCc3ccccc3)=C2OCc2ccccc2)c(=O)n1", "values": [
      {"measurement": "Activity", "setting": "HeLa [1]", "result": 13.9, "unit": "%"},
      {"measurement": "IC50", "setting": "MIA PaCa-2 [2]", "result": 0.92, "unit": "µM"},
      {"measurement": "Activity", "setting": "MIA PaCa-2 [3]", "result": 0.2, "unit": "%"},
      {"measurement": "Activity", "setting": "HeLa [4]", "result": 62.3, "unit": "%"},
      {"measurement": "Activity", "setting": "HeLa [5]", "result": 0, "unit": "%"},
      {"measurement": "Activity", "setting": "MIA PaCa-2 [6]", "result": 60.9, "unit": "%"},
      {"measurement": "Activity", "setting": "SW-620 [7]", "result": 39.1, "unit": "%"},
      {"measurement": "Activity", "setting": "SW-620 [8]", "result": 0.21, "unit": "%"},
      {"measurement": "Activity", "setting": "SW-620 [9]", "result": 58.3, "unit": "%"},
      {"measurement": "Activity", "setting": "HeLa [10]", "result": 11.5, "unit": "%"},
      {"measurement": "Activity", "setting": "MIA PaCa-2 [11]", "result": 0.31, "unit": "%"},
      {"measurement": "Activity", "setting": "HeLa [12]", "result": 14.4, "unit": "%"},
      {"measurement": "Activity", "setting": "MIA PaCa-2 [13]", "result": 10.2, "unit": "%"},
      {"measurement": "Activity", "setting": "MIA PaCa-2 [14]", "result": 0.21, "unit": "%"},
      {"measurement": "Activity", "setting": "MIA PaCa-2 [15]", "result": 14.9, "unit": "%"},
      {"measurement": "Activity", "setting": "SW-620 [16]", "result": 8.15, "unit": "%"},
      {"measurement": "Activity", "setting": "SW-620 [17]", "result": 51.8, "unit": "%"},
      {"measurement": "IC50", "setting": "SW-620 [18]", "result": 5.62, "unit": "µM"},
      {"measurement": "Activity", "setting": "MIA PaCa-2 [19]", "result": 57.4, "unit": "%"},
      {"measurement": "Activity", "setting": "MIA PaCa-2 [20]", "result": 29.5, "unit": "%"},
      {"measurement": "Activity", "setting": "MIA PaCa-2 [21]", "result": 0.18, "unit": "%"},
      {"measurement": "Activity", "setting": "SW-620 [22]", "result": 58.9, "unit": "%"},
      {"measurement": "Activity", "setting": "HeLa [23]", "result": 16.5, "unit": "%"},
      {"measurement": "Activity", "setting": "MIA PaCa-2 [24]", "result": 55.6, "unit": "%"},
      {"measurement": "Activity", "setting": "SW-620 [25]", "result": 41.3, "unit": "%"}
    ]}
  ]
}
